Measurements: ChEMBL document CHEMBL4513216, “Probing the Open Global Health Chemical Diversity Library for Multistage-Active Starting Points for Next-Generation Antimalarials” (ACS Infect Dis, 2020)

Assay: Toxicity liver stage against HepG2, at 10uM
Format: cell-based
Set-up: test concentration 10 uM, cell line HepG2-A16-CD81EGFP
Details: human, HepG2-A16-CD81EGFP cells; read-out: INHIBITION
In short: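 Uninfected HepG2-A16-CD81EGFP cells, 3 × 10^3 per well, 1536-well, plated on prespotted compound at 10 μM final, parasite-free screening media added to match infected plates; puromycin 10 μM positive, DMSO 0.5% negative; run in parallel with 48 h PbLuc assay at 37 °C, 5% CO2; viability by CellTiter-Glo luminescence, normalized to controls.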

Row | Compound | cytotoxicity at 10 µM [%]
1 | O=C(Nc1cccc2c1CCCC2)c1cccnc1N1CCCNCC1 | 6.84
2 | CC(=O)N1N=C(c2cccs2)OC1C(=O)NCc1ccc(C)o1 (configuration not stated) | -4.67
3 | CCC(C)N1C(=O)c2ccc(C(=O)NCCc3c[nH]cn3)cc2C1=O (configuration not stated) | -8.64
4 | OCc1cc2ccccc2nc1N1CCCCC1 | 14.1
5 | COc1ccccc1CNC(=O)COc1c(C)n(C)ccc1=O | -41.4
6 | COCCCNC(=O)Cc1cc(-c2ccc(Cl)cc2)on1 | -21.4
7 | CSc1ncccc1C(=O)NCCC(O)c1ccco1 (configuration not stated) | -2.93
8 | O=C1CC(NS(=O)(=O)c2ccc(Br)cc2)CN1 (configuration not stated) | -0.154
9 | O=C(NCCNc1cc(N2CCCC2)cnn1)Nc1ccccc1F | -0.367
10 | CC(C)NC(=O)C1CN(C(=O)Cc2ccccc2)CC12CCOCC2 (configuration not stated) | 5.31
11 | COC(=O)C1CCN(C(=O)c2cc(Br)ccc2-n2cnnn2)CC1 | 4.67
12 | O=C(c1ccc(Cn2cc(Br)cn2)cc1)N1CCCC1 | -7.86
13 | O=C(Cc1cccs1)NCc1ccnc(C2CCCOC2)n1 (configuration not stated) | 1.2
14 | c1cc2cc[nH]c2c(CC2CN(Cc3cscn3)C2)n1 | 13.8
15 | CN(C)CC(=O)N1CCCC1c1cncc(Oc2ccc(F)cc2)n1 (configuration not stated) | -10.9
16 | O=C(c1c[nH]c(=O)[nH]c1=O)N1CCCC(c2cnccn2)C1 (configuration not stated) | -3.58
17 | C[C@]1(O)CN(CCC(N)=O)CC[C@@H]1Oc1cccc(F)c1 | -0.224
18 | CN(C(=O)CSc1ncc[nH]1)C1CC1 | 7.97
19 | Cc1cc(N2CCCC(c3nncn3C3CC3)C2)ncn1 (configuration not stated) | -6.48
20 | COc1cccc(C(CO)NC(=O)Cc2cccc(C)c2)c1 (configuration not stated) | 4.53
21 | COc1ccc(Cc2noc(C3=NN(C)C(=O)CC3)n2)cc1OC | 13.3
22 | O=C(NCC1CCN(CCc2ccccc2)C1)NCC1(O)CCC1 (configuration not stated) | -0.128
23 | O=S(=O)(NCCc1ccccc1F)N1CCOCC1 | -1.7

Row | Compound | cytotoxicity at 10 µM [%]
24 | c1cnn(C2CN(c3nc(-c4ccncc4)nc4c3CCC4)C2)c1 | -43
25 | COCC1CN(c2ccc(Cl)cc2C#N)CCO1 (configuration not stated) | 11.1
26 | CCC(CCNCc1cnc(C2CCC2)s1)N1CCCC1=O (configuration not stated) | -3.13
27 | O=C(NCc1nc(C2CC2)no1)N1CCOC(c2cccc(F)c2)C1 (configuration not stated) | -44.6
28 | CNC(=O)c1cccc(NC(=O)c2ccnc(N(C)C)c2)c1C | 4.9
29 | Cc1nn(C)c(Cl)c1C1CCCN1C(=O)c1ccc(N(C)C)nn1 (configuration not stated) | -9.01
30 | CCN(CC)C(=O)COc1nc(C(C)C)no1 | 3.6
31 | COC(C(=O)N1CCN(Cc2noc(C)n2)CC1)c1ccccc1 (configuration not stated) | -1.8
32 | CCCN(CCS(C)(=O)=O)C1CCc2ccccc2C1 (configuration not stated) | -5.08
33 | Cc1sc2nc(C(F)(F)F)nc(N3CCCN(C)CC3)c2c1C | -26.8
34 | CN(Cc1cc(=O)c(O)co1)C1CCN(c2ccc(F)cc2)CC1 | -3.73
35 | COc1cc(CNc2cc(-c3nncn3C)ccn2)cc(OC)c1OC | -3.78
36 | Cc1ccc(S(=O)(=O)n2ccc(C(=O)NCC(F)(F)F)c2)cc1 | -4.78
37 | Cc1nnc2n1CCN(C(=O)c1cnc(C3CC3)s1)C2 | -5.19
38 | CC(C)c1nnc(NC(=O)CCc2cc(F)ccc2F)[nH]1 | -16.9
39 | CCc1ccsc1C(=O)N1CCS(=O)(=O)CC1 | 5.36
40 | CSc1[nH]c(=O)c(C(=O)N2CCCC2c2cccs2)cc1C#N (configuration not stated) | -3.49
41 | CCNc1nc(C(=O)N(C)Cc2nc(CC)no2)cs1 | -6.56
42 | CCNC(=O)CNS(=O)(=O)c1cc(Br)ccc1F | -55.4
43 | CC(C)NC(=O)CC(C)NCc1ccc(F)cc1Cl (configuration not stated) | -40.7
44 | O=C(O)c1ccc(S(=O)(=O)Nc2ccccc2CC(F)(F)F)c(F)c1 | 6.02
45 | COc1cccc(CN(C)C(=O)CN2CC(n3nc(C)cc3C)C2)c1 | -1.38
46 | COCC1c2nnn(C)c2CCN1C(=O)COc1ccccc1OC (configuration not stated) | -105

Row | Compound | cytotoxicity at 10 µM [%]
47 | O=C1CCCN1Cc1nnc2n1CCCN(C(=O)c1ccc[nH]1)C2 | -107
48 | COCC1CN(CCc2ccc(OC)c(OC)c2)Cc2c1cnn2C (configuration not stated) | -105
49 | Cc1noc(C)c1CN1CC[C@H](OCC2CC2)[C@@H](Cc2ccccc2)C1 | -65.8
50 | CN(C)C(=O)CN1CCC2(CCCN(Cc3ccoc3)C2)C1=O (configuration not stated) | -103
51 | CCO[C@@H]1CCN(C(=O)c2cnc(C)cn2)[C@@H]1Cc1cnn(C)c1 | -72.7
52 | Cc1cc(CN2CC[C@H]3C(=O)N(c4cccnc4)CCO[C@H]3C2)no1 | -66.8
53 | O=C(c1ccoc1)N1CC[C@@H]2O[C@@H](COCc3ccccn3)CC[C@@H]21 | -71.1
54 | c1cnc(N2CCCC3(CCN(Cc4ccsc4)C3)C2)nc1 (configuration not stated) | -83.2
55 | CNCC[C@H]1CC(C)(C)Oc2ccc(C)cc21 | 0.526
56 | CCCSc1ncc(-c2nccn2CCC(N)=O)cn1 | -10.4
57 | CCC1CC(=O)NCc2nc3sc(C)cn3c21 (configuration not stated) | 5.27
58 | Cc1csc(N2CCN(C3CCc4ccccc4C3)CC2)n1 (configuration not stated) | 2.01
59 | Cc1cc(=O)c2ccccc2n1CC1CCN(C(C)C)C1 (configuration not stated) | 4.64
60 | COc1coc(CN2CCCC3(CCC(=O)N(C4CC4)C3)C2)cc1=O (configuration not stated) | -39.9
61 | Cc1ccc(-c2cn[nH]c2C2CCCN(c3cnccn3)C2)cc1 (configuration not stated) | 73.6
62 | CNc1nc(C(=O)NCC2CCOc3ccccc3C2)cs1 (configuration not stated) | 2.53
63 | CCN(CC1CCOCC1)C(=O)C1CC(=O)N(Cc2cccnc2)C1 (configuration not stated) | 0.719
64 | CCCc1nc(N(C)CCN2CCCCCC2)c2cnn(C)c2n1 | 3.22
65 | CN1[C@H](CO)C[C@H](CNCc2ccc(Cl)c(F)c2)[C@@H]1c1ccccc1F | -8.39
66 | COc1ccc(OC)c(C2CCN(C(=O)C3CCN(C(C)C)CC3)C2)c1 (configuration not stated) | -7.49
67 | CCOC(=O)CCNC(=O)N1CCOC(Cc2cccc(OC)c2)C1 (configuration not stated) | -1.13
68 | CC(NC(=O)c1ccc(=O)n(C)c1)c1ccccc1-n1cccn1 (configuration not stated) | 2.68
69 | CCNC(=O)C1CCN(c2cc(-c3ccccc3F)nc3ccnn23)C1 (configuration not stated) | 4.31

Row | Compound | cytotoxicity at 10 µM [%]
70 | OCCC1CN(c2ncnc3[nH]cnc23)CCN1Cc1cccs1 (configuration not stated) | 12.8
71 | CSc1nccc(N2CCC(NCCN3CCOCC3)CC2)n1 | -49.5
72 | CCN(Cc1ccncc1)c1cc(C2CCCNC2)nc(C)n1 (configuration not stated) | -5.21
73 | CNc1ncccc1CN1CCN2CCN(C)CC2C1 (configuration not stated) | -2.46
74 | COc1nccnc1N1CCC(C(=O)O)(n2ccc(C(C)(C)C)n2)CC1 | -4.05
75 | CC1CCCN(CCCNC(=O)c2ccc(N(C)S(C)(=O)=O)cc2Cl)C1 (configuration not stated) | -2.28
76 | COc1ccc(C(=O)N2CCOC3(CNCCOC3)C2)c(OC)n1 (configuration not stated) | -8.2
77 | CCn1cc(CN2CCCC(CO)(CCc3ccccc3)C2)c(C)n1 (configuration not stated) | -4.63
78 | O=C(Cn1c(=O)n(Cc2ccco2)c2ncccc21)NC1CCCCC1 | 4.73
79 | Cc1nccn1-c1cccc(C2CCCN(C(=O)c3cc[nH]n3)C2)n1 (configuration not stated) | 0.481
80 | COc1ccc(CNC(=O)NC(C)(C(=O)O)c2ccco2)cc1F (configuration not stated) | 0.808
81 | CCc1nnsc1C(=O)N1CCCC(n2ccnc2C(C)C)C1 (configuration not stated) | -16
82 | Cc1cnn(C2CCCN(C(=O)Cc3c(C)nn(C)c3C)C2)c1 (configuration not stated) | -6.71
83 | NC(=O)c1ccc(C(=O)N2CCCCC2Cn2cccn2)s1 (configuration not stated) | 0.977
84 | CCOCCN1CCN(Cc2nc(CC(C)C)no2)CC1 | -13
85 | CN1CCCc2cc(CNC(=O)c3cc[n+]([O-])cc3)ccc21 | -1.11
86 | Cc1nc(CN(C)C2CCN(CCn3cc(C#N)cn3)C2)no1 (configuration not stated) | -3.82
87 | Cc1nc(C2CCCN(C(=O)CCCn3cccn3)C2)no1 (configuration not stated) | -3.84
88 | O=C(NCCc1ccc(Cl)s1)NCc1nnc2n1CCC2 | -7.15
89 | CC(=O)N1CCCN(C(=O)NCc2ccccn2)CC1 | -7.37
90 | COc1ccccc1N1CCC(CNCc2cccc(C#N)c2)C1 (configuration not stated) | -5.21
91 | CCN(CC)C(=O)CN(C)C1CCc2ccccc21 (configuration not stated) | -5.1
92 | c1cnn(CCNCc2nnc(C3CC3)o2)c1 | -10.5

Row | Compound | cytotoxicity at 10 µM [%]
93 | COc1ccc(C2=CCN(C(=O)CN(C)Cc3ccoc3)CC2)cc1 | -4.87
94 | Cc1nc(C)n(CC2CCCN(CCc3ccccn3)C2)n1 (configuration not stated) | -1.59
95 | CC(C)COCC(NC(=O)c1cc[nH]n1)c1ccco1 (configuration not stated) | -4.72
96 | CN1CCc2c(C#N)c(NCc3cccnc3)n3cnnc3c2C1 | 11.2
97 | CC(C)NC(=O)[C@@H]1C[C@@H]2CCN(Cc3ccoc3)C[C@H]2O1 | -109
98 | Cc1ccc(N2CC[C@H]3CO[C@H](CN(C)Cc4ccco4)[C@H]3C2)nn1 | 8.35
99 | Cc1ccc(N2CCC3(CCCN(C(=O)c4cccnc4)C3)C2)nn1 (configuration not stated) | 2.21
100 | Cn1cc(C(=O)NCc2cn3c(n2)CN(Cc2ccccn2)CC3)cn1 | -13.7
101 | COCCN1CCOCC12CCN(c1nccs1)CC2 | -102
102 | c1cncc(COCc2nnc3n2CCN(Cc2ccco2)C3)c1 | -4.04
103 | COCCN1CCN(c2cccc(C)n2)Cc2ccc(C)nc21 | -106
104 | CC(C)Nc1ncnc2c1CCN(C(=O)c1ccncc1F)CC2 | 4.76
105 | c1cncc(N2CCOCC3(CN(Cc4cccs4)CCO3)C2)c1 (configuration not stated) | -79.7
106 | CN(C)CCN1C[C@@H]2CN(c3ccccc3)C[C@@H]2C1=O | -94
107 | CO[C@@H]1CCN(S(=O)(=O)c2cccnc2)[C@@H]2CN(CC3CC3)C[C@@H]21 | -65.7
108 | CN(Cc1cn2c(n1)CN(CC1CCOC1)CC2)Cc1ccco1 (configuration not stated) | -82.9
109 | c1ccc(OC2COC3(CCN(CC4CC4)CC3)C2)nc1 (configuration not stated) | -75.2
110 | CN(C)CC(=O)N1CCC2(CC(=O)N(c3cccc(C#N)c3)C2)C1 (configuration not stated) | 3.37
111 | c1cc(CNCc2cccc3c2OCCCO3)cc(Cn2cncn2)c1 | 8.1
112 | O=C(C1CC=CC1)N1C[C@@H]2CN(Cc3ccsc3)CCO[C@@H]2C1 | -87.4
